pEC50: −log10 of the molar value.
Columns and labels:
HEL [1] = experiment: Concentration required to inhibit human cytomegalovirus strain AD169 induced cytopathogenicity in HEL cells by 50%; type: functional, cell-based
HEL [2] = experiment: Concentration required to inhibit human cytomegalovirus strain Davis induced cytopathogenicity in HEL cells by 50%; type: functional, cell-based
HEL [3] = experiment: Concentration required to inhibit herpes simplex virus type 2 induced cytopathogenicity in HEL cells by 50%; type: functional, cell-based; settings: Homo sapiens
HEL [4] = experiment: Concentration required to inhibit herpes simplex virus type 1 induced cytopathogenicity in HEL cells by 50%; type: functional, cell-based; settings: Homo sapiens
HEL [5] = experiment: Concentration required to inhibit cell proliferation in HEL cells by 50%; type: functional; settings: Homo sapiens
HEL [6] = experiment: Concentration required to inhibit Varicella-Zoster virus (strain OKA) induced cytopathogenicity in HEL cells by 50%; type: functional, cell-based; settings: Homo sapiens
CCRF-CEM [7] = experiment: Concentration required to inhibit human immunodeficiency virus-2 (strain ROD) induced cytopathogenicity in CEM cells by 50%; type: functional, cell-based
In short: (§1)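 Human CEM cells (~3 × 10^5 cells/cm³) were infected with 100 CCID50/mL of HIV-1(IIIB) or HIV-2(ROD) and seeded into wells with compound dilutions. After 4 days at 37 °C, HIV-induced giant-cell formation was examined microscopically and EC50 was taken as the concentration giving 50% inhibition.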

CCRF-CEM [8] = experiment: Concentration required to inhibit human immunodeficiency virus-1 (strain IIIb) induced cytopathogenicity in CEM cells by 50%; type: functional, cell-based; in short: as §1
HEL [9] = experiment: Concentration required to inhibit vesicular stomatitis virus induced cytopathogenicity in HEL cells by 50%; type: functional, cell-based; settings: Homo sapiens
HEL [10] = experiment: Concentration required to cause a microscopically visible alteration of cell morphology in HEL cells; type: functional; settings: Homo sapiens
HEL [11] = experiment: Concentration required to inhibit Varicella-Zoster virus (strain 07/1) induced cytopathogenicity in HEL cells by 50%; type: functional, cell-based; settings: Homo sapiens
HEL [12] = experiment: Concentration required to inhibit vaccinia virus induced cytopathogenicity in HEL cells by 50%; type: functional, cell-based; settings: Homo sapiens

Compound | pEC50 (HEL [1]) | pEC50 (HEL [2]) | pEC50 (HEL [3]) | pEC50 (HEL [4]) | CC50 (HEL [5]) | pEC50 (HEL [6]) | pEC50 (CCRF-CEM [7]) | pEC50 (CCRF-CEM [8]) | pEC50 (HEL [9]) | MCC (HEL [10]) | pEC50 (HEL [11]) | pEC50 (HEL [12])
CCCCCCc1cc2cn(COCCO)c(=O)nc2o1 | < 4.10 | < 4.10 | < 4.80 | < 4.80 | > 200 µM | 3.76 | < 4.30 | < 4.30 | < 4.80 | ≥ 400 µM | 3.82 | < 4.80
CCCCCCCCc1cc2cn(COCCO)c(O)nc-2n1 | < 4.80 | < 4.80 | < 4.10 | < 4.10 | 65 µM | < 4.80 | < 4.30 | < 4.30 | < 4.10 | 80 µM | < 4.80 | < 4.10
CCCCCCc1cc2cn(COCCO)c(O)nc-2n1 | 3.40 | 3.60 | < 4.10 | < 4.10 | > 200 µM | 3.69 | < 4.30 | < 4.30 | < 4.10 | > 400 µM | 3.82 | < 4.10
CCCCCCCCCCc1cc2cn(COCCO)c(O)nc-2n1 | 5.29 | 5.74 | < 4.80 | < 4.80 | 32 µM | 5.19 | < 5.00 | < 5.00 | < 4.80 | 80 µM | 5.24 | < 4.80
O=c1[nH]c(=O)n([C@H]2C[C@H](O)[C@@H](CO)O2)cc1/C=C/Br [BRIVUDINE] | < 4.00 | < 4.00 | 3.52 | 6.80 | ≥ 400 µM | 7.52 | < 4.30 | < 4.30 | < 3.30 | > 400 µM | < 3.97 | 4.22
CCCCCc1cc2cn(COCCO)c(O)nc-2n1 | < 3.40 | < 3.40 | < 3.40 | < 3.40 | > 200 µM | < 3.40 | < 3.60 | < 3.60 | < 3.40 | > 400 µM | < 3.40 | < 3.40
CCCCCCCCCCc1cc2cn(COCCO)c(=O)nc2o1 | < 3.40 | < 4.10 | < 4.80 | < 4.80 | > 200 µM | < 4.10 | < 3.60 | < 3.60 | < 4.80 | 400 µM | < 4.10 | < 4.80
CCCCCc1cc2cn(COCCO)c(=O)nc2o1 | < 3.40 | < 3.40 | < 3.40 | < 3.40 | > 200 µM | < 3.40 | < 3.60 | < 4.30 | < 3.40 | > 400 µM | < 3.40 | < 3.40
CCCCCCCCCC#Cc1cc2cn(COCCO)c(=O)nc2o1 | < 5.40 | 5.28 | < 4.40 | < 4.40 | > 50 µM | 5.59 | < 5.00 | < 5.00 | < 4.40 | ≥ 20 µM | 5.15 | < 4.40
OCCOCn1cc2ccnc-2nc1O | < 3.40 | < 3.40 | < 3.40 | < 3.40 | > 200 µM | < 3.40 | < 3.60 | < 3.60 | < 3.40 | > 400 µM | < 3.40 | < 3.40
CCCCCCCCCCCc1cc2cn(COCCO)c(O)nc-2n1 | < 4.80 | < 4.80 | < 4.40 | < 4.40 | 41 µM | 4.80 | < 5.00 | < 5.00 | < 4.40 | 80 µM | 5.00 | < 4.40
CCCCCCCCCc1cc2cn(COCCO)c(O)nc-2n1 | < 4.80 | < 4.80 | < 4.10 | < 4.10 | – | < 4.80 | < 4.30 | < 4.30 | < 4.10 | > 80 µM | < 4.80 | < 4.10
CCCCCCCCC#Cc1cc2cn(COCCO)c(=O)nc2o1 | < 5.40 | 5.28 | < 4.40 | < 4.40 | 42 µM | < 5.30 | < 5.00 | < 5.00 | < 4.40 | ≥ 20 µM | 5.07 | < 4.40

Source: ChEMBL document CHEMBL1140321, “Synthesis and biological evaluation of acyclic 3-[(2-hydroxyethoxy)methyl] analogues of antiviral furo- and pyrrolo[2,3-d]pyrimidine nucleosides” (J Med Chem, 2005)
